Compound activity (PubChem BioAssay)
This is one part of a sample in which hits are shown more often than they occur.
HCT116 bCat-KO – beta-catenin-lacking colon tumor cell growth suppression; HCT116 beta-catenin knockout viability, CellTiter-Glo, 60 h; hits give low values; viability, % at 10 µM; 1.5% of 140,000 active;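 active = viability at or under a set limit, the compound median less 4 SD, cut at about 6% in these data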;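 also: 0% = Hyamine 1622 control at 20 µM and 100% = untreated cell control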
HCT116 PTEN-null – growth suppressors of cells with PTEN tumor suppressor deletion; viability, % at 10 µM; 1.2% of 140,000 active; AID 827; HCT116 PTEN-null viability, CellTiter-Glo, 60 h; hits give low values;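 active = viability at or below a set limit, 4 SD under the median of all tested compounds, cut at about 3.7% in these data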;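 also: PTEN knockout HCT116 line with beta catenin targeted HCT116 as companion control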
Lung fibro prol – blocks proliferation of human lung fibroblasts | viability, % at 10 µM | LL 47 human lung fibroblast viability, ATP luminescence; hits give low values | 1.1% of 85,000 active;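 active = viability at or below 50% in the single dose screen; inactive = viability above 50%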;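 also: compound exposure lasted 72 h before the ATP readout; 100% = median luminescence of untreated cell-only wells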
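test system = LL 47 human lung fibroblasts | amount = 1,150 fibroblasts seeded per well | medium = 15% FBS in IMEM | times = overnight cell rest, 72 h compound treatment at 37 °C | measured by = CellTiter-Glo luminescence measuring cellular ATP | read-out = viability percentage against median untreated-cell control | benchmarks = cell-only wells, no compound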
HUVEC inhibit – inhibitors of human endothelial cell proliferation; viability, % at 10 µM (by protocol); HUVEC proliferation, CellTiter-Glo luminescence, 72 h; hits give low values; 1.1% of 86,000 active;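 active = viability at or below 30%; inactive = viability above 30%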;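 also: 100% = median luminescence of DMSO-only cell control wells on each plate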
H69AR inhibit – blocks growth of human H69AR lung tumor cells; viability, % at 10 µM; 6% of 85,000 active; AID 598; H69AR lung tumor viability, ATP luminescence, 72 h; hits give low values;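 active = viability at or below 40%; inactive = viability above 40%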;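 also: multidrug resistant small cell line overexpressing MRP-1 efflux transporter; 100% = mean luminescence of untreated control wells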
Active calls of the source: *; nt = no result shown.

SMILES	HCT116 bCat-KO	HCT116 PTEN-null	Lung fibro prol	HUVEC inhibit	H69AR inhibit
COC(=O)C1=C(C)NC(C)=C(C(=O)OC)C1c1ccc2ccccc2n1	95.3	89.9	100.6	92.1	99.9
Cc1cc(SCC(=O)c2cccs2)n2nc(C)c(-c3ccc(Cl)cc3)c2n1	68.7	64.5	nt	nt	nt
CCn1nc(C(=O)NC2=NCCS2)c2ccccc2c1=O	99.0	105.1	93.3	2.7*	97.9
CC(=O)Oc1ccc2ccccc2c1C(NC(=O)Cc1ccccc1)c1ccc(Cl)cc1 (stereo not given)	0.8*	0.9*	nt	nt	nt
CCOC(=O)c1ccc(-n2nc(C(F)(F)F)c3c(C)cc(=O)oc32)cc1	nt	nt	100.6	84.1	80.9
COc1cc2c(cc1OC)C(c1ccccc1)N(C(=O)CCl)CC2 (stereo not given)	1.9*	2.0*	nt	nt	nt
CCOC(=O)c1c(CSc2nc(C)cc(C)c2C#N)n(C)c2cc(Br)c(OC(C)=O)cc12	30.1	37.5	nt	nt	nt
Cc1ccc(-c2cc(C(F)F)n3ncc(C(=O)Nc4c(C)nn(Cc5ccccc5Cl)c4C)c3n2)cc1	2.4*	1.4*	nt	nt	nt
CCOc1cc(C(=O)Nc2cc(C)ccn2)cc(OCC)c1OCC	35.6	37.0	96.5	85.2	77.3
CCN1CCN(c2ncc(C(=O)Nc3cc(Cl)c(OC)cc3OC)c3ccccc23)CC1	75.9	75.9	84.7	17.8*	22.9*
N#C/C(=C/c1ccc(N2CCCCCC2)o1)c1ccc(F)cc1	46.0	32.5	11.2*	56.4	2.8*
CN1CCN(c2ccc(NC(=O)Cc3ccccc3)cc2)CC1	102.9	112.5	103.3	90.6	94.9
CC(=O)N1CCC(N(CCCOC(C)C)C(=O)Nc2ccc(Cl)cc2)CC1	nt	nt	103.7	94.1	96.6
C/C(=N\O)C(=O)C(CN1CCCCC1)CN1CCCCC1	99.8	81.6	15.1*	74.3	0.4*
Cc1ccc(O)c(-c2cc(C(=O)Nc3ccc(S(=O)(=O)Nc4nc(C)cc(C)n4)cc3)[nH]n2)c1	80.5	67.3	nt	nt	nt
CC(CC(=O)Nc1nc2ccccc2[nH]1)c1ccccc1 (stereo not given)	71.0	70.4	90.9	88.4	12.1*
Cc1ccc(C(C)NC(=O)/C(C#N)=C\c2c(C)[nH]c3ccccc23)cc1 (stereo not given)	93.3	97.0	nt	nt	nt
C#CCNC(=O)/C=C/c1ccc(OC)cc1	99.2	92.5	nt	nt	nt
CCCn1c(CCC(=O)Nc2ccccc2Cc2ccccc2)nc2cc(S(=O)(=O)N3CCOCC3)ccc21	62.7	69.5	90.2	107.2	39.2*
Nc1cccc(Nc2nc(OC(C(F)(F)F)C(F)(F)F)nc(OC(C(F)(F)F)C(F)(F)F)n2)c1	6.3	2.4*	62.7	43.7	1.5*
Cn1cc(C(=O)c2ccc(Cl)cc2Cl)cc1C(=O)N/N=C(\N)COc1ccc(F)cc1	22.7	17.8	82.2	86.4	24.6*
O=C(COc1ccc(Cl)cc1Cl)NN=C1CCCCC1	82.3	98.8	nt	nt	nt
CCCCCCCCCCCCCCCC[n+]1cccc2ccccc21	1.4*	1.7*	nt	nt	nt
COc1ccc2nc(Nc3nc(CSc4nc5ccccc5[nH]4)cc(=O)[nH]3)nc(C)c2c1	6.1*	6.5	nt	nt	nt
C=CCn1c(SCC(=O)N2CC(=O)Nc3ccccc32)nc2scc(-c3ccccc3)c2c1=O	55.0	52.0	98.5	73.8	26.1*
SMILES	HCT116 bCat-KO	HCT116 PTEN-null	Lung fibro prol	HUVEC inhibit	H69AR inhibit
O=C(c1ccccc1)c1nn(-c2ccccc2)c2nnc(Cc3ccccc3)c(=O)n12	49.6	55.9	104.4	58.1	31.7*
Cc1nc2cc3nc(C(F)(F)F)[nH]c3cc2[nH]1	84.8	108.0	nt	nt	nt
Cn1cc(C(=O)c2ccc(Cl)cc2Cl)cc1C(=O)O	101.0	101.0	nt	nt	nt
COC(=O)CSc1nc2cc(C)ccc2cc1C#N	84.7	81.4	nt	81.2	78.2
Cc1cc(C)n(-c2nc3ccccc3nc2N2CCC(C)CC2)n1	68.4	71.8	93.7	120.4	89.6
COc1ccc(NC(=O)Cn2nnc(-c3ccccc3N)n2)cc1OC	96.5	95.5	95.2	92.6	78.5
Fc1cccc2sc(Nc3nnc(-c4ccccc4)o3)nc12	23.7	16.7	55.8	6.8*	56.8
Cc1ccc(S(=O)(=O)c2c(C)nn(C(C)(C)C)c2OC(=O)c2ccc(Br)o2)cc1	96.5	87.5	102.5	13.4*	36.9*
N#Cc1ccccc1Cn1c(=O)n(CCCC(=O)NCc2ccc3c(c2)OCO3)c(=O)c2ccccc21	63.9	72.6	68.6	59.5	39.9*
O=C(CCc1ccccc1)Nc1ccc2c(c1)OCCO2	97.8	101.7	94.7	90.3	85.6
CCN(CC)CCn1c2ccccc2c2cnc(N)c(C#N)c21	4.3*	3.9	22.3*	76.7	28.8*
O=[N+]([O-])c1ccc(Sc2ccccc2)nc1	102.0	99.6	nt	nt	nt
NS(=O)(=O)c1ccc(Nc2nc(-c3ccc4ccccc4c3)cs2)cc1	98.9	91.0	78.8	86.4	32.0*
O=C(Nc1ncccn1)c1cc([N+](=O)[O-])cc([N+](=O)[O-])c1	98.6	81.2	nt	nt	nt
CCc1ccc2c(c1)/C(=N/N(C)C(=S)NC)C(=O)N2	50.7	77.7	nt	nt	nt
CCc1cccc(CC)c1NC(=O)/C(C#N)=C/c1ccccc1C(F)(F)F	1.5*	1.8*	nt	nt	nt
Cc1ccccc1N1C(=O)CC(Sc2nnc(-c3ccccc3)o2)C1=O (stereo not given)	83.6	96.9	45.9*	85.3	1.8*
CCCS(=O)(=O)N1CCC(C(=O)NCCN(C)Cc2ccccc2)CC1	94.4	91.3	108.7	92.0	98.7
CCOC(=O)c1sc(NC(=O)C2CCCO2)c(C(=O)OC)c1C (stereo not given)	nt	nt	98.9	96.5	94.2
COC(=O)c1ccsc1NC(=O)CN1C(=O)CCC1=O	nt	nt	92.2	94.1	94.2
COc1ccc(-c2nnc(Nc3nc4c(OC)cccc4s3)o2)cc1	6.7	8.2	91.8	2.9*	61.8
CCOC(=O)c1sc(NC(=O)CSc2n[nH]c(-c3ccc(Cl)cc3Cl)n2)c(C#N)c1C	75.2	77.6	93.5	56.8	66.0
O=C(OCn1ncc(Cl)c(Cl)c1=O)c1ccc(F)cc1	0.8*	0.5*	nt	nt	nt
Cc1c(Nc2cc(N3CCCCCC3)c3nonc3c2[N+](=O)[O-])c(=O)n(-c2ccccc2)n1C	85.5	78.7	nt	nt	nt
COc1ccc(OC)c(NC(=O)C2C3CCC(O3)C2C(=O)O)c1 (stereo not given)	85.1	88.0	105.1	76.1	86.1
CCCCOc1ccc(-c2nc(SCC(N)=O)n[nH]2)cc1	98.8	98.4	111.3	97.8	88.6
COc1ccc(C(=O)Nc2ccc(Cl)cc2C(=O)NCCN2CCOCC2)cc1	104.1	92.6	113.2	100.8	77.0
COc1ccc(NC(=O)C2=C(C)C(=O)OC23CCC(C)CC3)c(OC)c1 (stereo not given)	94.7	84.2	91.6	82.4	97.0
CCOc1cc(C(=O)Nc2cnccn2)cc(OCC)c1OCC	32.2	28.8	95.9	74.9	23.8*
